The values that follow come from ChEMBL document CHEMBL1123100, “Angiotensin converting enzyme inhibitors: 1,5-benzothiazepine derivatives” (J Med Chem, 1985).

Test [1] deals with T1, Angiotensin-converting enzyme (Rattus norvegicus, UniProt P47820).
T1 sequence (P47820 whole entry): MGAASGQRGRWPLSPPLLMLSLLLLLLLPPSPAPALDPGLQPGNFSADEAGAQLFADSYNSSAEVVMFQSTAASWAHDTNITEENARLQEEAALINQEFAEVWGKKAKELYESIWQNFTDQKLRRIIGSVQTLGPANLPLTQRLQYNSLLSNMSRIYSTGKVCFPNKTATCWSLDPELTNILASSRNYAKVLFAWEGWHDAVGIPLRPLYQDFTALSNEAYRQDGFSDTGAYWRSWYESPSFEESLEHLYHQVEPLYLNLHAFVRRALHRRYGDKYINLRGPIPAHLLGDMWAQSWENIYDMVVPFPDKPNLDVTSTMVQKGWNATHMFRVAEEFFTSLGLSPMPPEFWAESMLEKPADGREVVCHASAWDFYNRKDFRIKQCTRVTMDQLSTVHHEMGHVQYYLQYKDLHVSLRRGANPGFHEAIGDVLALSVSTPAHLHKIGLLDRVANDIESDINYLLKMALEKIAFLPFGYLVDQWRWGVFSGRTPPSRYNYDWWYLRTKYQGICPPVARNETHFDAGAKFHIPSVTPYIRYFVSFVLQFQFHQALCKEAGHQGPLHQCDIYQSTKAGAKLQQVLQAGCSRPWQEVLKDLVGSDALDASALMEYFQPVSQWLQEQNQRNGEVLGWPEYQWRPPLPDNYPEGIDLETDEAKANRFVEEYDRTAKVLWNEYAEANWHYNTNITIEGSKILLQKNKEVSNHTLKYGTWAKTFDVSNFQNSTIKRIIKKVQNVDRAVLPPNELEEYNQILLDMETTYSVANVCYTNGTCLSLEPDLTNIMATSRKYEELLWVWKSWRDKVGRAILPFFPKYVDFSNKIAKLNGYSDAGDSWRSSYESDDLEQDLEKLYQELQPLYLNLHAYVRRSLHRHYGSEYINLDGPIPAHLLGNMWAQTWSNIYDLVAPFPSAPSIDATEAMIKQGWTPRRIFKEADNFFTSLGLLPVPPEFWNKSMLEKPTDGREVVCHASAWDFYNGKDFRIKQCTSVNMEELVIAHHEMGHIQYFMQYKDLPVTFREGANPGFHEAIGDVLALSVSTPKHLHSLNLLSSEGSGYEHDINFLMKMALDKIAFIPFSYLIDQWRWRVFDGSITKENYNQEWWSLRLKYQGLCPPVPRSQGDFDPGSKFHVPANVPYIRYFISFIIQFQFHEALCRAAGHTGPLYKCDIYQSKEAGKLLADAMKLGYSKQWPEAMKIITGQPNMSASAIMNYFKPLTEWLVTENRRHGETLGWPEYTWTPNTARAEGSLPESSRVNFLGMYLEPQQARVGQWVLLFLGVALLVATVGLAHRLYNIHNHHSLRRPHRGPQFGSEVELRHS
Kind of test: Inhibition of Angiotensin I converting enzyme in rat.

Test [2] has as its system Rattus norvegicus. Kind of test: Percent inhibition of angiotensin I (AI) pressor response after intravenous administration (dose of 0.05 mg/kg)to conscious normotensive rats. The format is functional. In a few lines: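 Angiotensin I pressor response measured in conscious normotensive rats, 15 min after intravenous dosing of test compound; value is percent inhibition of the pressor response.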

Test [3] concerns Rattus norvegicus. Kind of test: Percent inhibition of angiotensin I (AI) pressor response after oral administration (dose of 1.0 mg/kg) to conscious normotensive rats. The format is functional. In a few lines:
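Angiotensin I pressor response measured in conscious normotensive rats, 1 h after oral dosing of test compound; value is percent inhibition of the pressor response.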

Test [4] deals with Rattus norvegicus. Nature of the test: The maximal change in blood pressure recorded during the 4-day test period in spontaneously hypertensive rats (SHR) after oral administration. It is filed as functional.

SMILES strings stand for the structures.

Consider `O=C(O)CN1C(=O)[C@@H](NC(CCc2ccccc2)C(=O)O)CS(=O)(=O)c2ccccc21` (stereo partly specified), for which, in test [1], inhibition was half-maximal at 2900 nM (IC50).

Turning to `CCOC(=O)C(CCc1ccccc1)N[C@H]1CSc2ccccc2N(CC(=O)O)C1=O` (stereo partly specified), half-maximal inhibition in test [1] (IC50) was put at 8000 nM.

Take `O=C(O)CN1C(=O)[C@@H](N[C@@H](CCc2ccccc2)C(=O)O)CSc2ccccc21`: it took 2.9 nM to reach half-maximal inhibition in test [1] (IC50).

With `CCOC(=O)CN1C(=O)[C@@H](NC(CCc2ccccc2)C(=O)OCC)CCc2ccccc21` (stereo partly specified), inhibition in test [1] was half-maximal at 430 nM (IC50). For the same compound, the inhibition in vivo (usually the percentage by which the read-out fell short of the control) at 0.05 mg/kg in the test on Rattus norvegicus [2] stood at 77%. For the same compound, the inhibition in vivo at 1 mg/kg in the test with Rattus norvegicus [3] came to 88%. Moreover, the “Max delta BP” value with Rattus norvegicus [4] is reported as -76 mmHg.

As to `O=C(O)CN1C(=O)[C@@H](NC(CCc2ccccc2)C(=O)O)CSc2ccccc21` (stereo partly specified), in test [1], the IC50 (in general, the concentration that gives 50% inhibition) was 9.8 nM.

Turning to `O=C(O)CN1C(=O)[C@@H](N[C@H](CCc2ccccc2)C(=O)O)CSc2ccccc21`, in test [1], the IC50 is 240 nM.

In the case of `O=C(O)CN1C(=O)[C@@H](NC(CCc2ccccc2)C(=O)O)CCc2ccccc21` (stereo partly specified), in test [1], the IC50 was 1.7 nM.

In turn, `O=C(O)CN1C(=O)[C@@H](NC(CCc2ccccc2)C(=O)O)C[S+]([O-])c2ccccc21` (stereo partly specified) yielded an IC50 in test [1] of 5.9 nM.

Compound `CCOC(=O)C(CCc1ccccc1)NC1CSc2ccccc2N(CC(=O)O)C1=O` (stereo in doubt; 14a) came in with an IC50 in test [1] of 860 nM. Against the preceding compound, the IC50 is about 150-fold higher.

With `CCOC(=O)C(CCc1ccccc1)NC1CSc2ccccc2N(CC(=O)O)C1=O.Cl` (stereo in doubt; 14c), in test [1], inhibition was half-maximal at 2200 nM (IC50). In the test on Rattus norvegicus [2], this compound displayed an inhibition in vivo at 0.05 mg/kg of 75%. The same compound returned an inhibition in vivo at 1 mg/kg in the test on Rattus norvegicus [3] of 39%. The “Max delta BP” value in the test with Rattus norvegicus [4] is -35 mmHg.
